ChEMBL document CHEMBL1140876, “Synthesis and antibacterial property of quinolines with potent DNA gyrase activity” (2009)
In brackets after ≈: the same amount, converted by molar mass. Activity calls are given as the source filed them. The rule behind the calls is not given here.

Experiments:
[1] = tested on: Salmonella typhimurium; experiment: Antimicrobial activity against Salmonella Typhimurium at 10 ug after 24 hrs by disk diffusion method; type: functional, Salmonella enterica subsp. enterica serovar Typhimurium; details: Salmonella enterica, read-out: IZ
Method in brief: (§1)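 Inoculum made in 0.85% saline against McFarland standard, swabbed evenly onto nutrient agar; sterile filter-paper discs set equidistant and loaded with equal volumes of drug at varying amounts; zone of inhibition measured after 24 h at 37 °C; ciprofloxacin reference.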

[2] = tested on: Klebsiella pneumoniae; experiment: Antimicrobial activity against Klebsiella pneumoniae at 15 ug after 24 hrs by disk diffusion method; type: functional; details: read-out: IZ; method in brief: as §1
[3] = tested on: Staphylococcus aureus; experiment: Antimicrobial activity against Staphylococcus aureus at 15 ug after 24 hrs by disk diffusion method; type: functional; details: read-out: IZ; method in brief: as §1
[4] = tested on: Escherichia coli; experiment: Inhibition of DNA gyrase gene expression in Escherichia coli assessed as decrease in band intensity by RT-PCR amplification
Method in brief: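 E. coli treated with drug; total RNA from cells sampled up to 24 h; 2 µg RNA to cDNA with MMLV reverse transcriptase; gyrase gene PCR (94 °C 4 min initial denaturation, 72 °C 7 min final extension); products on agarose gel, band intensity normalized to GAPDH; untreated cells as negative control.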

[5] = tested on: Escherichia coli; experiment: Antimicrobial activity against Escherichia coli at 25 ug after 24 hrs by disk diffusion method; type: functional; details: read-out: IZ; method in brief: as §1
[6] = tested on: Bacillus subtilis; experiment: Antimicrobial activity against Bacillus subtilis at 25 ug after 24 hrs by disk diffusion method; type: functional; details: read-out: IZ; method in brief: as §1
[7] = tested on: Salmonella typhimurium; experiment: Antimicrobial activity against Salmonella Typhimurium at 25 ug after 24 hrs by disk diffusion method; type: functional, Salmonella enterica subsp. enterica serovar Typhimurium; details: Salmonella enterica, read-out: IZ; method in brief: as §1
[8] = tested on: Pseudomonas aeruginosa; experiment: Antimicrobial activity against Pseudomonas aeruginosa at 15 ug after 24 hrs by disk diffusion method; type: functional; details: read-out: IZ; method in brief: as §1
[9] = tested on: Klebsiella pneumoniae; experiment: Antimicrobial activity against Klebsiella pneumoniae at 20 ug after 24 hrs by disk diffusion method; type: functional; details: read-out: IZ; method in brief: as §1
[10] = tested on: Salmonella typhimurium; experiment: Antimicrobial activity against Salmonella Typhimurium at 15 ug after 24 hrs by disk diffusion method; type: functional, Salmonella enterica subsp. enterica serovar Typhimurium; details: Salmonella enterica, read-out: IZ; method in brief: as §1
[11] = tested on: Bacillus subtilis; experiment: Antimicrobial activity against Bacillus subtilis by broth microdilution assay; type: functional
Method in brief: (§2)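 Broth microdilution per NCCLS 1997 in 96-well plate; final inoculum 10^5 cfu/mL; incubated 35.7 °C in air 18–20 h; MIC read as lowest concentration with no visible growth.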

[12] = tested on: Bacillus subtilis; experiment: Antimicrobial activity against Bacillus subtilis at 15 ug after 24 hrs by disk diffusion method; type: functional; details: read-out: IZ; method in brief: as §1
[13] = tested on: Klebsiella pneumoniae; experiment: Antimicrobial activity against Klebsiella pneumoniae at 25 ug after 24 hrs by disk diffusion method; type: functional; details: read-out: IZ; method in brief: as §1
[14] = tested on: Escherichia coli; experiment: Antimicrobial activity against Escherichia coli at 5 ug after 24 hrs by disk diffusion method; type: functional; details: read-out: IZ; method in brief: as §1
[15] = tested on: Pseudomonas aeruginosa; experiment: Antimicrobial activity against Pseudomonas aeruginosa at 10 ug after 24 hrs by disk diffusion method; type: functional; details: read-out: IZ; method in brief: as §1
[16] = tested on: Pseudomonas aeruginosa; experiment: Antimicrobial activity against Pseudomonas aeruginosa at 5 ug after 24 hrs by disk diffusion method; type: functional; details: read-out: IZ; method in brief: as §1
[17] = tested on: Salmonella typhi; experiment: Antimicrobial activity against Salmonella typhi by broth microdilution assay; type: functional, Salmonella enterica subsp. enterica serovar Typhi; details: Salmonella enterica
Method in brief: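 Broth microdilution in 96-well plates following the NCCLS 1997 protocol. Final inoculum was 10^5 cfu/mL, with a control organism run alongside. Plates were incubated at 35.7 °C in air for 18–20 h. MIC is the lowest concentration with no visible growth.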

[18] = tested on: Klebsiella pneumoniae; experiment: Antimicrobial activity against Klebsiella pneumoniae at 5 ug after 24 hrs by disk diffusion method; type: functional; details: read-out: IZ; method in brief: as §1
[19] = tested on: Staphylococcus aureus; experiment: Antimicrobial activity against Staphylococcus aureus by broth microdilution assay; type: functional; method in brief: as §2
[20] = tested on: Staphylococcus aureus; experiment: Antimicrobial activity against Staphylococcus aureus at 25 ug after 24 hrs by disk diffusion method; type: functional; details: read-out: IZ; method in brief: as §1
[21] = tested on: Staphylococcus aureus; experiment: Antimicrobial activity against Staphylococcus aureus at 20 ug after 24 hrs by disk diffusion method; type: functional; details: read-out: IZ; method in brief: as §1
[22] = tested on: Bacillus subtilis; experiment: Antimicrobial activity against Bacillus subtilis at 10 ug after 24 hrs by disk diffusion method; type: functional; details: read-out: IZ; method in brief: as §1
[23] = tested on: Bacillus subtilis; experiment: Antimicrobial activity against Bacillus subtilis at 20 ug after 24 hrs by disk diffusion method; type: functional; details: read-out: IZ; method in brief: as §1
[24] = tested on: Staphylococcus aureus; experiment: Antimicrobial activity against Staphylococcus aureus at 5 ug after 24 hrs by disk diffusion method; type: functional; details: read-out: IZ; method in brief: as §1
[25] = tested on: Pseudomonas aeruginosa; experiment: Antimicrobial activity against Pseudomonas aeruginosa at 25 ug after 24 hrs by disk diffusion method; type: functional; details: read-out: IZ; method in brief: as §1
[26] = tested on: Escherichia coli; experiment: Antimicrobial activity against Escherichia coli by broth microdilution assay; type: functional; method in brief: as §2
[27] = tested on: Salmonella typhimurium; experiment: Antimicrobial activity against Salmonella Typhimurium at 20 ug after 24 hrs by disk diffusion method; type: functional, Salmonella enterica subsp. enterica serovar Typhimurium; details: Salmonella enterica, read-out: IZ; method in brief: as §1
[28] = tested on: Pseudomonas aeruginosa; experiment: Antimicrobial activity against Pseudomonas aeruginosa by broth microdilution assay; type: functional; method in brief: as §2
[29] = tested on: Staphylococcus aureus; experiment: Antimicrobial activity against Staphylococcus aureus at 10 ug after 24 hrs by disk diffusion method; type: functional; details: read-out: IZ; method in brief: as §1
[30] = tested on: Klebsiella pneumoniae; experiment: Antimicrobial activity against Klebsiella pneumoniae at 10 ug after 24 hrs by disk diffusion method; type: functional; details: read-out: IZ; method in brief: as §1
[31] = tested on: Salmonella typhimurium; experiment: Antimicrobial activity against Salmonella Typhimurium at 5 ug after 24 hrs by disk diffusion method; type: functional, Salmonella enterica subsp. enterica serovar Typhimurium; details: Salmonella enterica, read-out: IZ; method in brief: as §1
[32] = tested on: Pseudomonas aeruginosa; experiment: Antimicrobial activity against Pseudomonas aeruginosa at 20 ug after 24 hrs by disk diffusion method; type: functional; details: read-out: IZ; method in brief: as §1
[33] = tested on: Klebsiella pneumoniae; experiment: Antimicrobial activity against Klebsiella pneumoniae by broth microdilution assay; type: functional; method in brief: as §2
[34] = tested on: Escherichia coli; experiment: Antimicrobial activity against Escherichia coli at 20 ug after 24 hrs by disk diffusion method; type: functional; details: read-out: IZ; method in brief: as §1
[35] = Inhibition of DNA gyrase assessed as conversion of relaxed pBR322 to supercoiled form
Method in brief: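 Supercoiling in 15 µL reactions: gyrase assay buffer, 150 ng relaxed pBR322, 2–3 µL purified DNA gyrase, 3 h at 37 °C (E. coli); stopped with 50% glycerol/0.25% bromophenol blue; 1% agarose in 1× TBE pH 8.3, 90 V 3 h; ethidium bromide stain; supercoiled band brightness by densitometry. Ciprofloxacin comparator.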

[36] = tested on: Escherichia coli; experiment: Antimicrobial activity against Escherichia coli at 15 ug after 24 hrs by disk diffusion method; type: functional; details: read-out: IZ; method in brief: as §1
[37] = Inhibition of DNA gyrase assessed as pBR322 DNA relaxation at 5 uM
Method in brief: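 Relaxation without ATP: gyrase (60 nM) with supercoiled pBR322 DNA (6 nM) and drug at […] for 1 h at 37 °C; relaxation judged by gel. Ciprofloxacin, novobiocin and nalidixic acid comparators.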

[38] = tested on: Escherichia coli; experiment: Antimicrobial activity against Escherichia coli at 10 ug after 24 hrs by disk diffusion method; type: functional; details: read-out: IZ; method in brief: as §1

COc1ccc2c(c1)C(c1ccccc1)[C@@H]1Cn3cccc3[C@@H]1N2 (some centres undefined)
zone of inhibition at 10 µg/disc [1]: 16 mm | zone of inhibition at 15 µg/disc [2]: 16 mm | zone of inhibition at 15 µg/disc [3]: 26 mm | Activity [4]: Active | zone of inhibition at 25 µg/disc [5]: 23 mm | zone of inhibition at 25 µg/disc [6]: 11 mm | zone of inhibition at 25 µg/disc [7]: 24 mm | zone of inhibition at 15 µg/disc [8]: 28 mm | zone of inhibition at 20 µg/disc [9]: 24 mm | zone of inhibition at 15 µg/disc [10]: 18 mm | MIC50 [11]: 0.3 µg/mL (≈ 0.948 µM) | MIC90 [11]: 2 µg/mL (≈ 6.32 µM) | zone of inhibition at 15 µg/disc [12]: 9 mm | zone of inhibition at 25 µg/disc [13]: 26 mm | zone of inhibition at 5 µg/disc [14]: 12 mm | zone of inhibition at 10 µg/disc [15]: 26 mm | zone of inhibition at 5 µg/disc [16]: 24 mm | MIC50 [17]: 0.06 µg/mL (≈ 0.19 µM) | MIC90 [17]: 0.15 µg/mL (≈ 0.474 µM) | zone of inhibition at 5 µg/disc [18]: 10 mm | MIC50 [19]: 0.5 µg/mL (≈ 1.58 µM) | MIC90 [19]: 0.5 µg/mL (≈ 1.58 µM) | zone of inhibition at 25 µg/disc [20]: 36 mm | zone of inhibition at 20 µg/disc [21]: 30 mm | zone of inhibition at 10 µg/disc [22]: 8 mm | zone of inhibition at 20 µg/disc [23]: 10 mm | zone of inhibition at 5 µg/disc [24]: 20 mm | zone of inhibition at 25 µg/disc [25]: 36 mm | MIC50 [26]: 0.125 µg/mL (≈ 0.395 µM) | MIC90 [26]: 0.25 µg/mL (≈ 0.79 µM) | zone of inhibition at 20 µg/disc [27]: 22 mm | MIC50 [28]: 0.125 µg/mL (≈ 0.395 µM) | MIC90 [28]: 1 µg/mL (≈ 3.16 µM) | zone of inhibition at 10 µg/disc [29]: 24 mm | zone of inhibition at 10 µg/disc [30]: 14 mm | zone of inhibition at 5 µg/disc [31]: 10 mm | zone of inhibition at 20 µg/disc [32]: 34 mm | MIC50 [33]: 0.25 µg/mL (≈ 0.79 µM) | MIC90 [33]: 2 µg/mL (≈ 6.32 µM) | zone of inhibition at 20 µg/disc [34]: 22 mm | Activity [35]: Active | zone of inhibition at 15 µg/disc [36]: 16 mm | Activity [37]: inactive | zone of inhibition at 10 µg/disc [38]: 14 mm
